Measured values from ChEMBL document CHEMBL3632461 (J Med Chem, 2015).

How the values were obtained:
Cytochrome P450 2B6 = target: T1, Cytochrome P450 2B6 (Homo sapiens, UniProt P20813); assay: Time-dependent inhibition of CYP2B6 in human liver microsomes; assay type: ADME
T1 sequence (P20813 whole entry): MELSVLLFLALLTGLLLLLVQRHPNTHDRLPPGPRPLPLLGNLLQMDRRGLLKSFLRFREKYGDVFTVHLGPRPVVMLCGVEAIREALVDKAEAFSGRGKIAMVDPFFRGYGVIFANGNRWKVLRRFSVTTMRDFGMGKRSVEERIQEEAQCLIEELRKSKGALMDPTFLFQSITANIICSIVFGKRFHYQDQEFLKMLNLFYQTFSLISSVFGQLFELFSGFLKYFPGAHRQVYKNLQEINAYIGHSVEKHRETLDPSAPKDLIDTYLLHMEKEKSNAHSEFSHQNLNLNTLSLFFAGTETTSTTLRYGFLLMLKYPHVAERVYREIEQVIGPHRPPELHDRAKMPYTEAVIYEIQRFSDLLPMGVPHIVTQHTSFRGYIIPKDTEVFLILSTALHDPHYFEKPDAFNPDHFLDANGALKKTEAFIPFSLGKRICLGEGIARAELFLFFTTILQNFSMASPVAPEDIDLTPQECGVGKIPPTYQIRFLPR
In short: (§1)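 Time- and concentration-dependent CYP inhibition assessed by an IC₅₀ shift assay in human liver microsomes.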

Cytochrome P450 1A2 = target: T2, Cytochrome P450 1A2 (Homo sapiens, UniProt P05177); assay: Time-dependent inhibition of CYP1A2 in human liver microsomes; assay type: ADME; in short: as §1
T2 sequence (P05177 whole entry): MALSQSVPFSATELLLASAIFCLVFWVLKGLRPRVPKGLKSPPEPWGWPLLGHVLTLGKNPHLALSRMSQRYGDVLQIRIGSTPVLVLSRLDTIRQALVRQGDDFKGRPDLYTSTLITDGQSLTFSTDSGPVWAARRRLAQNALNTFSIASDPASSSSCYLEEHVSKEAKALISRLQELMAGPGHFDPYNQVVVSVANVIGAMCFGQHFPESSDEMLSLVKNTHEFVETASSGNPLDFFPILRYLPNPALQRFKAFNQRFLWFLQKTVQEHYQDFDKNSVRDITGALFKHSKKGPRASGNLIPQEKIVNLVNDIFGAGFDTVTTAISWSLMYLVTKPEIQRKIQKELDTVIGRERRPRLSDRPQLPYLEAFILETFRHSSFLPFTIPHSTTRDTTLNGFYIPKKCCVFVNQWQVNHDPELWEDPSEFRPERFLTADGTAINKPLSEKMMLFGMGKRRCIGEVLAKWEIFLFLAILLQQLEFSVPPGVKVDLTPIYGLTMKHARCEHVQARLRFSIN

Cytochrome P450 2C9 = Cytochrome P450 2C9 (Homo sapiens, UniProt P11712); assay: Time-dependent inhibition of CYP2C9 in human liver microsomes; assay type: ADME; in short: as §1
Cytochrome P450 2C9, sequence (P11712 whole entry): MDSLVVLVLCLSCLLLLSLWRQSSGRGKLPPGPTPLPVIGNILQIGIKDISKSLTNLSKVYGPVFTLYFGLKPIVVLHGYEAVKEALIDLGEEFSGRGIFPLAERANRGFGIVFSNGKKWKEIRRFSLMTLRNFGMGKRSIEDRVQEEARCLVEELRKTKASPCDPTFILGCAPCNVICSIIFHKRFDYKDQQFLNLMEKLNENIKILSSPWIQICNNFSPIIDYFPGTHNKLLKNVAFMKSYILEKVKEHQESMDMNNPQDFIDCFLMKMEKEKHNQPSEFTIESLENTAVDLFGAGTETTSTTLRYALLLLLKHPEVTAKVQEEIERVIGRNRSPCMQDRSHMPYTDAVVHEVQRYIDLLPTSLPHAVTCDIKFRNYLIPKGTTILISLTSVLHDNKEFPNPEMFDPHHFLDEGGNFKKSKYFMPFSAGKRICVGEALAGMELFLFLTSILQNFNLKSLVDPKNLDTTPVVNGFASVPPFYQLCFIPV

Cytochrome P450 2C8 = target: T3, Cytochrome P450 2C8 (Homo sapiens, UniProt P10632); assay: Reversible inhibition of CYP2C8 amodiaquine-N-deethylase activity in human liver microsomes by LC-MS/MS analysis; assay type: ADME
T3 sequence (P10632 whole entry): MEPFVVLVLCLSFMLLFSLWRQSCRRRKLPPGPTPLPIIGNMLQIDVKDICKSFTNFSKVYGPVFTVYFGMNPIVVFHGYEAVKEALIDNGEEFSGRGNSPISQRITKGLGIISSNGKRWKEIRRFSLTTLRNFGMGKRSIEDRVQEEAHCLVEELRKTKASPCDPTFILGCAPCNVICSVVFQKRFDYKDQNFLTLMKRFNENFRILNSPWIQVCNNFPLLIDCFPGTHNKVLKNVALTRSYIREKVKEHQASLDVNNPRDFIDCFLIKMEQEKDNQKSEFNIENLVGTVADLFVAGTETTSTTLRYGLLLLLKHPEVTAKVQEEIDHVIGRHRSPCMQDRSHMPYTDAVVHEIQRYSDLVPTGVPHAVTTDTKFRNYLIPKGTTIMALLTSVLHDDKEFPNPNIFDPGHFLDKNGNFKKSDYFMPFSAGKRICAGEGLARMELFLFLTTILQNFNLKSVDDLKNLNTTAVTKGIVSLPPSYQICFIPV
In short: (§2)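 Reversible inhibition of the major CYP enzymes tested in human liver microsomes using established protocols.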

[1] = Fraction unbound in monkey plasma at 2 uM by equilibrium dialysis method; assay type: ADME, cell-free, Macaca mulatta; details: rhesus monkey
In short: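 Compound at 2 μM in mouse, rat, dog, monkey or human plasma; unbound fraction measured by equilibrium dialysis and reported as a mean.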

Cytochrome P450 3A4 = Cytochrome P450 3A4 (Homo sapiens, UniProt P08684); assay: Reversible inhibition of CYP3A4 in human liver microsomes by LC-MS/MS analysis; assay type: ADME; in short: as §2
Cytochrome P450 3A4, sequence (P08684 whole entry): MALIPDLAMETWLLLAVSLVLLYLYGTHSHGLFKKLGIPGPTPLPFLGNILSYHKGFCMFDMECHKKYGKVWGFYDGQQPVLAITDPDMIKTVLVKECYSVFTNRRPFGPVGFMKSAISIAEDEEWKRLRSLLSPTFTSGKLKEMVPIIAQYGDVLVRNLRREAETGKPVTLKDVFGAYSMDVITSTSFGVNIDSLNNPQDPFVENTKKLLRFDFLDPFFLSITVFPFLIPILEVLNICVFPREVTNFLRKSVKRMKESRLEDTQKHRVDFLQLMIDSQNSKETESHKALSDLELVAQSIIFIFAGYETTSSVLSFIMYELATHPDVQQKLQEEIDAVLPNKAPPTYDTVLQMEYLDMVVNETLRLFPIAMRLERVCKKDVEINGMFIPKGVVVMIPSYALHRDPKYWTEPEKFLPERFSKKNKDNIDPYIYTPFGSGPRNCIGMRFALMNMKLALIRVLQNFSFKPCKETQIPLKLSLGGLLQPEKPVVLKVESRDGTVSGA

COc1ccc(Cl)cc1-c1cc(=O)[nH]c(=S)n1CC(N)=O [PF-06282999]
IC50 (Cytochrome P450 2B6): > 100 µM | IC50 (Cytochrome P450 1A2): > 100 µM | IC50 (Cytochrome P450 2C9): > 100 µM | IC50 (Cytochrome P450 2C8): > 100 µM | fraction unbound at 2 µM [1]: 0.536 | IC50 (Cytochrome P450 3A4): > 100 µM
